Laboratory results as given in ChEMBL document CHEMBL3612030 (Eur J Med Chem, 2015).
The source made the active and inactive calls. The calls are words filed in the database; no cut-off is given here.

Assays:
[1] = molecular target: T1, Polyunsaturated fatty acid 5-lipoxygenase (Homo sapiens, UniProt P09917); test: Inhibition of 5-LOX in human neutrophils assessed as reduction in LTB4 and 5-H(P)ETE) formation pre-incubated for 15 mins before A23187 and arachidonic acid substrate addition by RP-HPLC method
T1 sequence (P09917 whole entry): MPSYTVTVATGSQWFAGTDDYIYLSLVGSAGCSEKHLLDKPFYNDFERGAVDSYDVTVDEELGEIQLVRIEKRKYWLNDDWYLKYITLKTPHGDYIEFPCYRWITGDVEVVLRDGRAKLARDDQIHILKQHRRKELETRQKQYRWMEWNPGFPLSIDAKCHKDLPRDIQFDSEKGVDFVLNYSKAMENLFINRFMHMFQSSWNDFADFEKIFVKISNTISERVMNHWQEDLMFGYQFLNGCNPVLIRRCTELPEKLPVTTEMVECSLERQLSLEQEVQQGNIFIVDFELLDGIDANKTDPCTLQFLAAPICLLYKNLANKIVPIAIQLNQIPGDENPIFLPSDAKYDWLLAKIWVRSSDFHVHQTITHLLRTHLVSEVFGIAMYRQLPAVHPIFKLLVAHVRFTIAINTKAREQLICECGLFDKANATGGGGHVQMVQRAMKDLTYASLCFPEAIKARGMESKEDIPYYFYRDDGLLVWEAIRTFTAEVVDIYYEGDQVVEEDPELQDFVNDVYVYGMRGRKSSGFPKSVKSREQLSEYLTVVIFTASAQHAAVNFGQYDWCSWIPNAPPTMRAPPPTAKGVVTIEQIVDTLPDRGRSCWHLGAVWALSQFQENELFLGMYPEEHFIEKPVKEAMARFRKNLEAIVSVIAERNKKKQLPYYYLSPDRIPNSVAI
How it was run: (§1)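 Freshly isolated neutrophils (1 × 10^7/mL) pre-incubated with compound for 15 min at 37 °C. LTB4, its all-trans isomers and 5-H(P)ETE extracted and quantified by HPLC; cysteinyl-LTs and LTB4 oxidation products not measured. Mean ± S.E.M. of 3–4 independent experiments.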

[2] = molecular target: T2, Polyunsaturated fatty acid 5-lipoxygenase (Homo sapiens) (UniProt P09917); test: Inhibition of human 5-LOX expressed in HEK293 cells without FLAP expression assessed as reduction in LTB4 and 5-H(P)ETE) formation at 1 uM pre-incubated for 10 mins before arachidonic acid substrate addition by RP-HPLC method; assay type: cell-based
T2 sequence (whole entry): T1 sequence (P09917 whole entry)
How it was run: (§2)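 Stably transfected HEK 293 cells expressing 5-LO alone or 5-LO plus FLAP, 1 × 10^6 cells in 1 mL PBS with 0.1% glucose and 1 mM CaCl2. Pre-incubated with compound 10 min at 37 °C, then stimulated with 2.5 µM A23187 plus 2 µM arachidonic acid for 10 min at 37 °C. Stopped with methanol; all-trans LTB4 isomers and 5-H(P)ETE extracted and measured by HPLC.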

[3] = molecular target: T1, Polyunsaturated fatty acid 5-lipoxygenase; test: Inhibition of human 5-LOX expressed in Escherichia coli Bl21 (DE3) assessed as reduction in LTB4 and 5-H(P)ETE) formation pre-incubated for 10 mins before arachidonic acid substrate addition by RP-HPLC method
How it was run: (§3)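 Human 5-LO expressed from pT3-5LO in E. coli BL21(DE3) and semi-purified on ATP-agarose. Diluted in PBS with 1 mM EDTA and 1 mM ATP, pre-incubated with compound 10 min at 4 °C, then warmed 30 s at 37 °C. Reaction started with 2 mM CaCl2 plus 20 µM arachidonic acid, run 10 min at 37 °C and stopped with ice-cold methanol. All-trans LTB4 isomers and 5-H(P)ETE measured by RP-HPLC. 3–4 independent experiments.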

U-937 = test: Cytotoxicity against human U937 cells assessed as reduction in viability incubated for 24 hrs by MTT assay; assay type: cell-based; conditions: U-937, 24 h
How it was run: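 U937 cells grown in RPMI 1640 with 10% FBS, […] and penicillin/streptomycin at 37 °C under 5% CO2. Seeded at 1 × 10^6/mL and exposed to 3 concentrations for 24 h. MTT added at one-tenth culture volume for 4 h, then acidic isopropanol. Read at 570 nm minus 630-690 nm background. Untreated cells (RPMI + DMSO) = 100% viability. EC50 = concentration halving MTT reduction. 3–4 independent experiments, mean ± S.E.M.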

[4] = molecular target: T2, Polyunsaturated fatty acid 5-lipoxygenase (Homo sapiens); test: Inhibition of human 5-LOX expressed in HEK293 cells co-expressing FLAP assessed as reduction in LTB4 and 5-H(P)ETE) formation at 1 uM pre-incubated for 10 mins before arachidonic acid substrate addition by RP-HPLC method; assay type: cell-based; how it was run: as §2
[5] = molecular target: T2, Polyunsaturated fatty acid 5-lipoxygenase (Homo sapiens); test: Inhibition of 5-LOX in human neutrophils assessed as remaining enzyme activity by measuring LTB4 and 5-H(P)ETE) formation at 10 uM pre-incubated for 15 mins before A23187 and arachidonic acid substrate addition by RP-HPLC method
How it was run: as §1, with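 “°C. Stimulated with 2.5 µM A23187 plus 20 µM arachidonic acid for 10 min at 37 °C, then stopped with methanol.” for “°C.”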

[6] = molecular target: T2, Polyunsaturated fatty acid 5-lipoxygenase (Homo sapiens); test: Inhibition of human 5-LOX expressed in Escherichia coli Bl21 (DE3) assessed as remaining enzyme activity by measuring LTB4 and 5-H(P)ETE) formation at 10 uM pre-incubated for 10 mins before arachidonic acid substrate addition by RP-HPLC method; how it was run: as §3

SMILES: C#CCCOC(=O)/C=C/c1ccc(OC(C)=O)c(OC(C)=O)c1
- IC50 [1]: 1.8 µM
- inhibition [2]: Active
- IC50 [3]: > 10 µM
- EC50 (U-937): 9.8 µM

SMILES: CC(=O)Oc1ccc(/C=C/C(=O)OCCc2cn(CCCOC(=O)C3(C)CCc4c(C)c(OC(C)=O)c(C)c(C)c4O3)nn2)cc1OC(C)=O (configuration not stated)
- IC50 [1]: 0.16 µM
- inhibition [2]: Active
- IC50 [3]: > 10 µM
- inhibition [4]: Active
- EC50 (U-937): 10.1 µM

SMILES: CC(=O)Oc1ccc(/C=C/C(=O)OCCCN=[N+]=[N-])cc1OC(C)=O
- IC50 [1]: 1.3 µM
- IC50 [3]: > 10 µM

SMILES: C#CCCNC(=O)/C=C/c1ccc(OC(C)=O)c(OC(C)=O)c1
- IC50 [1]: 8.23 µM
- IC50 [3]: > 10 µM

SMILES: CC(=O)Oc1ccc(/C=C/C(=O)O)cc1OC(C)=O
- IC50 [1]: > 10 µM
- IC50 [3]: > 10 µM
- Activity [5]: 84.7%
- Activity [6]: 90.3%

SMILES: CC(=O)Oc1ccc(/C=C/C(=O)OCCCn2cc(CCO)nn2)cc1OC(C)=O
- IC50 [1]: > 10 µM
- IC50 [3]: 7.6 µM

SMILES: CC(=O)Oc1ccc(/C=C/C(=O)OCCCCCCCCc2cn(CCCO)nn2)cc1OC(C)=O
- IC50 [1]: 0.2 µM
- IC50 [3]: 3.2 µM
- EC50 (U-937): 10.2 µM

SMILES: C#CCCCCCCCCOC(=O)/C=C/c1ccc(OC(C)=O)c(OC(C)=O)c1
- IC50 [1]: 0.18 µM
- IC50 [3]: > 10 µM

SMILES: O=C(O)/C=C/c1ccc(O)c(O)c1 [CAFFEIC ACID]
- EC50 (U-937): 9.9 µM

SMILES: C#CCCOC(=O)/C=C/c1ccc(F)c(F)c1
- IC50 [1]: > 10 µM
- IC50 [3]: > 10 µM
- Activity [5]: 88.2%
- Activity [6]: 52.6%

SMILES: C#CCCCCCOC(=O)/C=C/c1ccc(OC(C)=O)c(OC(C)=O)c1
- IC50 [1]: 0.47 µM
- IC50 [3]: > 10 µM

SMILES: CC(=O)Oc1ccc(/C=C/C(=O)NCCc2cn(CCCO)nn2)cc1OC(C)=O
- IC50 [1]: > 10 µM
- IC50 [3]: > 10 µM
- Activity [5]: 104%
- Activity [6]: 53.6%
- EC50 (U-937): 10.3 µM

SMILES: CC(=O)Oc1ccc(/C=C/C(=O)OCCCCc2cn(CCCO)nn2)cc1OC(C)=O
- IC50 [1]: 6.1 µM
- IC50 [3]: 7.6 µM

SMILES: O=C(/C=C/c1ccc(F)c(F)c1)OCCc1cn(CCCO)nn1
- IC50 [1]: > 10 µM
- IC50 [3]: > 10 µM
- Activity [5]: 101%
- Activity [6]: 90.3%
- EC50 (U-937): 5.1 µM

SMILES: CC(=O)Oc1ccc(/C=C/C(=O)OCCCn2cc(CCOC(=O)/C=C/c3ccc(OC(C)=O)c(OC(C)=O)c3)nn2)cc1OC(C)=O
- IC50 [1]: 0.6 µM
- inhibition [2]: Active
- IC50 [3]: > 10 µM
- inhibition [4]: Active
- EC50 (U-937): 9.6 µM

SMILES: C#CCCCCOC(=O)/C=C/c1ccc(OC(C)=O)c(OC(C)=O)c1
- IC50 [1]: 0.92 µM
- IC50 [3]: > 10 µM

SMILES: CC(=O)Oc1c(C)c(C)c2c(c1C)CCC(C)(C(=O)OCCCN=[N+]=[N-])O2 (configuration not stated)
- IC50 [1]: 2.6 µM
- IC50 [3]: > 10 µM
